# HCV NS3 hel inh: inhibitors of Hepatitis C virus NS3 helicase | hit rate 0.56% among 290,000 | NS3 helicase DNA unwinding, Cy5 molecular beacon fluorescence | inhibition, % at 10.9 µM;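 active = inhibition above the mean of all tested compounds plus 3 SD, set per campaign, cut at about 35% in these data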;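 note: 0% = DMSO wells and 100% = thioflavine S control wells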
#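 Control set: DMSO versus 110 µM thioflavine S; Material: NS3 helicase fragment of HCV; Measured by: Cy5 fluorescence at 0 and 60 min, beacon hairpin quenching; Read-out basis: percent inhibition from t60/t0 fluorescence ratio; Times: reaction time 60 min, 25 °C; Repeats: single replicate; Compound dosing: single dose, 10.9 µM nominal final, DMSO 0.8% final.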
# PHOSPHO1 block: PHOSPHO1 (human) inhibition; recombinant PHOSPHO1, absorbance phosphatase assay; AID 1565; inhibition, % at 13.3 µM; hit rate 1.1% among 290,000; Q8TCT1; in the data active = inhibition above about 60%
# Target sequence (Q8TCT1 whole entry, looked up): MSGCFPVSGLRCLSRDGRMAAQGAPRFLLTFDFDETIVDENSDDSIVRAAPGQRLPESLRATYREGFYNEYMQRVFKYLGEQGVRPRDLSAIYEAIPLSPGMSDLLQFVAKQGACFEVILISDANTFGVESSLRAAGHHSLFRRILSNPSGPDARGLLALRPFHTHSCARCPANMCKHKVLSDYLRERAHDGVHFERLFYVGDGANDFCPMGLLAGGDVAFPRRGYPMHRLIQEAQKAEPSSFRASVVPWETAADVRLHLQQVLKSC
# IMP-1 inh-1: blocks Pseudomonas aeruginosa IMP-1 metallo-beta-lactamase; purified IMP-1, nitrocefin hydrolysis, epi-absorbance fluorescence; inhibition, % at 5.6 µM; hit rate 0.45% among 290,000; AID 1556;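 active = inhibition above the mean plus 3 SD of all compounds in the same screening run, cut at about 4.5% in these data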;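 note: 0% = IMP-1 with DMSO and 100% = DMSO wells lacking enzyme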
#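 Assay system: purified recombinant IMP-1 beta-lactamase. Input: IMP-1 0.2 nM before substrate addition. Buffer or medium: Zinc- and detergent-supplemented HEPES buffer, pH 7.1. Schedule: 25 °C, 15 min preincubation, 25 min reaction. Signal: Epi-absorbance fluorescence, 480 nm excitation, 530 nm emission. Evaluation: percent inhibition from optical density relative to buffer-blank wells.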
# UBC9 SUMO inh: inhibitors of human SUMOylation (UBC9) | inhibition, % at 35 µM | AID 2006 | hit rate 0.36% among 290,000 | HTRF SUMOylation assay, SAE1/SAE2 + UBC9, in vitro; in the data active = inhibition above about 50%, passing the limit was not always enough
# Target sequence (P63279 whole entry, looked up): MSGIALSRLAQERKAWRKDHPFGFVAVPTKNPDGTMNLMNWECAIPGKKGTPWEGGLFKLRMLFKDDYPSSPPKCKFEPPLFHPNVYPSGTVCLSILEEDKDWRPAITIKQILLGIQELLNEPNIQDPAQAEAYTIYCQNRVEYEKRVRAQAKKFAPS
# VIM-2 inhibitor: blocks Pseudomonas aeruginosa VIM-2 metallo-beta-lactamase | purified VIM-2, nitrocefin hydrolysis, epi-absorbance fluorescence | inhibition, % at 5.6 µM | hit rate 0.89% among 290,000;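 active = inhibition above the mean of all tested compounds plus 3 SD, cutoff set per screening run, cut at about 7.5% in these data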;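 note: red hydrolysis product quenches plate fluorescence so inhibitors raise well fluorescence; 0% = enzyme with DMSO and 100% = DMSO without enzyme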
# core dimer inh: HCV core protein dimerization inhibition; TR-FRET GST/Flag-core106 dimerization, 1536-well; inhibition, % at 5 µM; hit rate 0.33% among 300,000; AID 1899;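 active = inhibition above the mean of all tested compounds plus 3 SD, set per screening campaign, cut at about 45% in these data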
#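 Assay system: tagged HCV core106 pair (GST and Flag); medium: KF-containing HEPES buffer, pH 7.45, DTT, CHAPS, BSA; also added: Eu donor and XL665 acceptor anti-tag antibodies; dosing: 5 µM single dose; timing: compound-protein-antibody incubation 4 h at 22.5 °C; signal: TR-FRET 671 and 617 nm emission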
# IMP-1 inh-2: selectivity counter-screen for VIM-2 inhibitors: IMP-1 metallo-beta-lactamase inhibitors | purified IMP-1, nitrocefin hydrolysis, epi-absorbance fluorescence | 1,300 tested, under 10 active | inhibition, % at 5.6 µM | shares compounds with VIM-2 inhibitor; call rule not given here;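 note: 0% = enzyme with vehicle and 100% = vehicle without enzyme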
# VIM-2 FRET inh: inhibits VIM-2 in FRET assay to exclude epi-absorbance artifacts; purified VIM-2, CCF2 FRET substrate hydrolysis; hit rate 23% among 1,300; shares compounds with VIM-2 inhibitor; inhibition, % at 5.6 µM;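 active = inhibition above the mean of all tested compounds plus 3 SD, cut at about 19% in these data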;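 note: 0% = VIM-2 plus DMSO and 100% = no enzyme wells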
# TEM-1 inh: blocks E. coli TEM-1 beta-lactamase in VIM-2 selectivity screen; shares compounds with VIM-2 inhibitor; inhibition, % at 5.6 µM; hit rate 3% among 1,300; Purified TEM-1, nitrocefin hydrolysis, epi-absorbance fluorescence;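 active = inhibition above that campaign's mean inhibition plus 3 SD, cut at about 0.46% in these data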;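 note: 0% = TEM-1 with DMSO and 100% = TEM-1 with 100 µM potassium clavulanate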
# Target sequence (P62593 whole entry, looked up): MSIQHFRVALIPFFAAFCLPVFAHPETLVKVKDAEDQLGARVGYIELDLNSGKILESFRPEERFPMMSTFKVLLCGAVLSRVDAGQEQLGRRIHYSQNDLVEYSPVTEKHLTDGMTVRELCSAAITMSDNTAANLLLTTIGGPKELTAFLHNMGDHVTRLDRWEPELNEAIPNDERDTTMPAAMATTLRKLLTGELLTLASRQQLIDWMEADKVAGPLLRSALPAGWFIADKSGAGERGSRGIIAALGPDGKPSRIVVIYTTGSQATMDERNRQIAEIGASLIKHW
# VIM-2 confirm 2: confirmation of P. aeruginosa VIM-2 metallo-beta-lactamase inhibitors | purified VIM-2, nitrocefin hydrolysis, epi-absorbance | hit rate 96% among 1,300 | AID 2187 | shares compounds with VIM-2 inhibitor | inhibition, % at 5.6 µM;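 active = inhibition of the VIM-2 beta-lactamase enzyme above about 11% from the earlier first-round screen, limit read from the data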;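 note: 0% = VIM-2 with DMSO and 100% = buffer wells without enzyme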
# * marks the source's active call; other numbers are inactive results; . = no result given. An excerpt weighted towards active compounds, which were near 3.1% of everything screened.
SMILES,HCV NS3 hel inh,PHOSPHO1 block,IMP-1 inh-1,UBC9 SUMO inh,VIM-2 inhibitor,core dimer inh,IMP-1 inh-2,VIM-2 FRET inh,TEM-1 inh,VIM-2 confirm 2
Cc1cc(Br)ccc1NC(=O)C1C2CCC(O2)C1C(=O)O (stereo unspecified),9,29,-2,0,-1,-7,.,.,.,.
CN(Cc1ccccc1)CC(O)COc1ccc(CNCc2nccn2C)cc1 (stereo unspecified),-5,40,-4,-2,12*,6,-4,-6,-4,14*
O=C1CCCCc2sc(Br)c([N+](=O)[O-])c2N1,2,-12,-3,9,-3,2,.,.,.,.
CCOC(=O)CC1C(=O)NCCN1C(=O)c1cc2c(=O)n3cccc(C)c3nc2s1 (stereo unspecified),2,17,-5,20,14*,4,-3,-6,-3,26*
Cc1cc(-n2c(C)cc(C(=O)CCl)c2C)no1,-4,16,-3,8,-2,2,.,.,.,.
Cc1cccc(-n2c(C)c(C)c3c(N)ncnc32)c1,3,56,-2,3,-2,-9,.,.,.,.
CCOc1ccc(Nc2cc(C)nc(-n3nc(C)cc3C)n2)cc1,-1,2,-5,5,17*,-1,-4,-64,-7,43*
CC(C)c1[nH]nc2c1C1(CCN(Cc3ccccc3)CC1)C(C#N)=C(N)O2,0,7,-3,-5,3,1,.,.,.,.
O=C(CSc1nnc(NC(=O)c2ccccc2[N+](=O)[O-])s1)NCc1ccco1,7,33,-2,5,41*,-3,-3,64*,-7,46*
CCOC(=O)c1ccc(-c2ccc3c(c2)CCC3)nc1C,-1,42,-2,-4,-3,0,.,.,.,.
Cn1nc(-c2ccc(OCC(=O)Nc3cccnc3)cc2)c2ccccc2c1=O,6,3,-3,-13,20*,3,-4,2,-7,31*
CNCc1cc(Br)c(OCC(=O)Nc2ccccc2OC)c(OC)c1,-17,-18,-2,8,13*,-1,-4,1,-4,27*
Cc1ccccc1OCCC(=O)OCC(=O)Nc1c(C)nn(-c2ccccc2)c1C,.,.,.,.,.,-2,.,.,.,.
C=CCn1c(Cc2ccccc2)n[nH]c1=S,-10,27,-3,-6,-2,2,.,.,.,.
Oc1ccc(CN2CCN(c3ccccc3)CC2)c2cccnc12,4,-3,-2,1,-3,-2,.,.,.,.
Cc1cc(OC(C)C(=O)NCCCn2ccnc2)c2c(C)cc(=O)oc2c1 (stereo unspecified),-2,27,-2,18,28*,7,-2,-4,-3,39*
CCN(CC)CC(=O)Nc1cccc2c1C(=O)c1ccccc1C2=O,13,-13,-2,10,4,8,.,.,.,.
Cc1c(OC(C)C(=O)NCCCN2CCOCC2)ccc2c3c(c(=O)oc12)CCC3 (stereo unspecified),5,41,-2,.,24*,-5,-3,-1,-10,33*
Cc1ccc(-c2csc(=Nc3cccnc3)n2CCCn2ccnc2)cc1C,-61,18,-4,3,18*,-4,-2,-25,-8,30*
Oc1oc(-c2ccccc2)nc1C=Nc1ccccc1,-3,29,-1,19,-2,-4,.,.,.,.
Oc1c(Br)cc(/C=N/n2c(-c3ccccc3)n[nH]c2=S)cc1Br,25,-50,-5,10,27*,.,-2,50*,-7,39*
O=C(Cc1cc(=O)[nH][nH]1)N/N=C/c1c(F)cccc1Cl,10,28,-1,30,0,7,.,.,.,.
Cc1cc(NCCCN(C)C)n2c(nc3ccccc32)c1C#N,20,28,-4,14,57*,3,-6,-5,-11,65*
COc1ccc(CN(C)C(=O)COC(=O)c2c(-c3ccccc3Cl)noc2C)cc1,-6,7,-2,0,-3,5,.,.,.,.
O=[N+]([O-])c1cc(CN2CCCC2)c2cccnc2c1O,25,-16,-5,49,38*,-4,-3,3,-6,44*
SMILES,HCV NS3 hel inh,PHOSPHO1 block,IMP-1 inh-1,UBC9 SUMO inh,VIM-2 inhibitor,core dimer inh,IMP-1 inh-2,VIM-2 FRET inh,TEM-1 inh,VIM-2 confirm 2
O=C(O)c1cccnc1Sc1ccccc1Cl,16,7,0,7,0,4,.,.,.,.
CC12CCCCC1N(O)C(=O)C(=O)N2O (stereo unspecified),19,-2,-1,-7,20*,-7,-3,34*,-5,19*
CC(C)c1ccc(/C=N/n2c(-c3ccccc3)n[nH]c2=S)cc1,13,-102,-2,-3,-2,1,.,.,.,.
Cc1cc(C)n(CCCNC(=O)C2CC(=O)N(Cc3ccccc3)C2)n1 (stereo unspecified),.,.,.,.,.,-1,.,.,.,.
CCC(C)Nc1cc(C)c(C#N)c2nc3ccccc3n12 (stereo unspecified),5,11,-4,31,28*,5,-4,-12,-8,38*
Cn1cccc1/C=C1\SC(=S)N(NC(=O)c2cccc(Cl)c2)C1=O,-4,-24,-7,-20,-7,-8,.,.,.,.
Cc1ccc(NC(=O)C2CCN(S(=O)(=O)c3c(C)nn(C)c3C)CC2)c(Cl)c1,-1,-4,-3,6,-1,-1,.,.,.,.
Oc1ccccc1N1CCN(CC(O)COCc2ccccc2Cl)CC1 (stereo unspecified),-9,13,-3,6,-2,-2,.,.,.,.
Cc1cccc(C(=O)NNC(=O)c2cccc(C)c2)c1,7,-11,0,6,-1,-2,.,.,.,.
COCCCNc1c2c3c(cccc3[nH]c1=O)C(=O)c1ccccc1-2,7,4,-3,7,34*,-12,73*,4,137*,87*
O=C(COc1cc2oc(=O)c3c(c2cc1Cl)CCC3)NCCN1CCOCC1,7,36,1,2,23*,-6,-2,0,-6,30*
O=C1NC(=S)S/C1=C/c1ccc(Oc2cnccn2)cc1,7,42,-3,19,-1,-4,.,.,.,.

# Compound activity: PubChem BioAssay, several laboratories
